The list is not random: actives were taken first. Their share in the collection is about 6.3%.
SF1 activator = activates the human nuclear receptor SF-1; Q13285; CHO-K1 Gal4-SF-1 LBD luciferase reporter; % increase over DMSO SF-1-specific signal; activation, % at 10 µM; actives 1.9% (n = 65,000); AID 522;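 active means activation above the mean activation of all tested compounds plus 3 SD, cut at about 50% in these data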
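Material: Gal4–SF-1 LBD one-hybrid luciferase reporter in CHO-K1 cells | Amount: 4,000 cells per well | Compound dosing: 10 µM single point, 1% DMSO | Schedule: 20 h compound treatment, 37 °C | Measured by: SteadyLite luciferase luminescence | Evaluation: Percent activation versus DMSO | Control set: DMSO-treated SF-1-transfected cells as negative, DMSO-treated mock-transfected cells lacking SF-1 as background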
M1 antagonist = M1 muscarinic receptor (rat) antagonism | B-score at 10 µM | CHO-M1 cells, Fluo-4 calcium, ACh EC80 antagonist mode; hits give low values | AID 628 | actives 3.4% (n = 64,000);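 active means calcium fluorescence response, raw or row-and-column corrected B-score, differing from the plate sample mean either way at a set confidence level, mostly lower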
RORA act = activates the human nuclear receptor RORA. P35398. CHO-K1 Gal4-RORA LBD luciferase reporter, luminescence; percent increase over mock-subtracted basal signal. activation, % at 10 µM. actives 1.5% (n = 65,000). AID 560;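 active means activation above the mean of all tested compounds plus 3 SD, cut at about 49% in these data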;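 further: 0% = DMSO-treated RORA cells and 100% = added signal equal to DMSO minus mock-transfected cells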
Target sequence (P35398 whole entry, looked up, the tested form may be a part): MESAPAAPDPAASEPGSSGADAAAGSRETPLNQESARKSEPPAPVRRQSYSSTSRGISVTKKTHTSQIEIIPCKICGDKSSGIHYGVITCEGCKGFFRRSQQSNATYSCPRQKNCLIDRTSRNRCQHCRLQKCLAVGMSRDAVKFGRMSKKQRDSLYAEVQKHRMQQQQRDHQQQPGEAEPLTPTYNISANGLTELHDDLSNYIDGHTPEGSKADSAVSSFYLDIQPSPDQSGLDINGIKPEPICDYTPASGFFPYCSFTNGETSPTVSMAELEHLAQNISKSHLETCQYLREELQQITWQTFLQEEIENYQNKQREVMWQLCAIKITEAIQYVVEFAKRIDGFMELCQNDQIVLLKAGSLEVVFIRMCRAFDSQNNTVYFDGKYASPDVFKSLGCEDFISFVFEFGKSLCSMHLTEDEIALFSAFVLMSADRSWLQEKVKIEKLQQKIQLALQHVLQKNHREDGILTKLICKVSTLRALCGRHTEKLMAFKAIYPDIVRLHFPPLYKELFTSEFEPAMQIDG
M1 ag = activates the M1 muscarinic receptor; CHO-M1 cells, Fluo-4 calcium fluorescence, agonist mode; hits give high values; B-score at 10 µM; actives 3% (n = 64,000); AID 626;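 active means fluorescence rise, raw or as B-score row- and column-corrected plate score, outside the 99.7% band of its plate's samples, either direction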
MT1-MMP txn act = MT1-MMP promoter transcription activation. AID 750. HT1080 MT1-MMP promoter luciferase reporter, luminescence, overnight; hits give high values. actives 0.16% (n = 86,000). activation factor at 10 µM;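 active means activation factor of at least 2 for MT1-MMP transcription at 10 µM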
Starred values were filed as active, the others as inactive; x = no result shown.

SMILES	SF1 activator	M1 antagonist	RORA act	M1 ag	MT1-MMP txn act
COC(=O)c1ccc(C(NC(=O)OCc2ccccc2)/C(I)=C/[C@@H](C)C(=O)NCc2ccncc2)cc1 (some centres not stated)	x	x	x	x	1
Cc1cc(OCc2nn[nH]n2)c2c(C)c(CC(=O)O)c(=O)oc2c1	4.6	-0.23	-7.5	-0.265	1.2
Cc1cc(C)nc(NC(=O)c2ccc(Cl)c(Cl)c2)n1	x	x	x	x	1.1
Cc1ccc2cc(CCNC(=O)c3ccco3)c(=O)[nH]c2c1	64.4*	-1.21	76.9*	1.43	1.6
N#Cc1nc(COc2ccccc2)oc1NCCCn1ccnc1	16.1	0.341*	26.2	-0.161	1.4
Cc1c(CCC#N)c(N2CCN(C3CCCCC3)CC2)n2c(nc3ccccc32)c1C#N	0.8	-1.08	-14.2	-0.00383	1.1
Cc1ccc(-n2ncc(C#N)c2/N=C/N2CCN(C)CC2)cc1	-8.1	-0.167	16.1	0.058	1.2
CCCC(C)C1C(C#N)=C(N)Oc2cc(C)oc(=O)c21 (configuration not stated)	-1.2	1.14	-2.6	-0.229	1
O=C(Nc1ccc(S(=O)(=O)N2CCCCCC2)cc1)c1ccco1	32.6	-0.088	63.4*	-0.846	1.4
CC1(C)Cc2c(sc3nc(-c4cccs4)n(N)c(=O)c23)CO1	-27.7	-1.82*	-13.1	4.99*	1.3
CC1CCc2nc(NC(=O)c3ccco3)sc2C1 (configuration not stated)	-63.6	-0.0162	-61.5	0.481	0.1
CC(=O)Nc1nc2cc3c(cc2s1)OCO3	38.7	0.278	71.8*	-0.111	1.3
Cn1c(-c2ccc(Br)o2)nc2cc(Br)ccc21	89.2*	0.479	39.3	0.588	1.7
Cc1cccc2nc(=S)n(C(=O)c3ccco3)n12	41.8	-0.326	56.0*	-0.487	2.1*
Cc1ccc(Cn2nnc(C(=O)Nc3cc(C)ccc3C)c2N)cc1	0.3	1.82*	-14.5	0.0638	1.1
COc1ccc(C(=O)Nc2ccc(Cl)c(Cl)c2)c(OC)n1	27.7	-0.704	52.4*	0.0621	1.7
COc1ccc(C(=O)Nc2nc3ccc(S(C)(=O)=O)cc3s2)cc1	x	x	x	x	1
CCOC(=O)CSc1nc2ccccc2c(=O)n1NC(=O)c1ccccc1	56.0*	-0.052	1.6	0.509	1.2
CCOC(=O)C1C(C#N)=C(N)OC(C)=C1c1ccncc1 (configuration not stated)	3.4	-1.07	-9.8	-0.795	1.1
O=C(O)c1ccc2oc(SCC(=O)N3CCCCC3)nc2c1	54.3*	x	29.2	x	1.3
Cc1cccc(N2C(=S)N=C(Nc3c(C)cccc3C)C23CCOC(C)(C)C3)c1 (configuration not stated)	x	x	x	x	1.1
CCn1ncc(C2=NOC(C(=O)NCc3ccc(Cl)cc3)C2)c1C (configuration not stated)	16.3	-0.057	6.9	-1.78	0.5
COc1ccc2c(c1)OCC1=C2CCC2(C)C(=O)CC=C12 (configuration not stated)	-11.6	0.108	-8.0	1.62	1.3
CCCCOC(=O)Nc1ccc(C(C)C)cc1	x	x	x	x	2.2*
O=C(Nc1ccc(Br)cc1)c1ccco1	x	x	x	x	1.4
SMILES	SF1 activator	M1 antagonist	RORA act	M1 ag	MT1-MMP txn act
COCCNc1ncnc2c1cnn2-c1ccc(Cl)cc1	68.0*	-1.05	53.7*	0.885	1
CCn1c(-c2ccc(N)cc2)nc2ccccc21	37.2	1.24	49.9*	0.499	1.4
Cc1ccc2nc(NC(=O)COC(=O)c3ccco3)sc2c1	29.9	0.431	60.6*	-0.218	1.2
CO/N=C(/CS(=O)(=O)c1ccc(C)cc1)c1ccc(OC)cc1	x	x	x	x	1
Oc1ccc(-c2nnc(SCC3CCCCC3)o2)cc1	63.7*	-0.0645	59.0*	0.00851	1.3
CCCSc1nc(C)cc(C)c1C(N)=O	x	x	x	x	1.2
COc1cc(C2=NOC(C(=O)NCc3ccco3)C2)cc(OC)c1OC (configuration not stated)	55.2*	0.35	81.5*	-0.911	0.5
CCn1c(COc2cccc(C)c2)nc2ccccc21	x	x	x	x	1.1
CCOC(=O)c1ccc(CNC(=O)c2n[nH]c(=O)c3ccccc23)o1	-5.7	0	-16.4	1.31	1.1
CC(=O)Oc1cc2c(C(C)=O)coc2c2ccccc12	12.3	-0.0793	-2.1	0	1.2
CC(C)(C)c1ccccc1NC(=O)c1cccnc1	2.2	0.137	0.1	-0.315	1.1
CCC1(C)N=C(c2ccc3c(c2)OCO3)CC(c2ccccc2O)N1 (configuration not stated)	x	x	x	x	2.4*
CCc1ccc2oc(-c3cccc(NC(=O)c4cccnc4)c3)nc2c1	31.5	-0.51	58.2*	2.3	1.4
CCc1nc(Nc2ccc(N3CCN(C(C)=O)CC3)cc2)c2oc3ccccc3c2n1	53.4*	-1.13	12.5	1.2	1.1
Cc1ccc(NC(=O)c2noc3c2CCCCC3)cc1	34.7	0.0415	55.5*	-0.807	1.2
O=C(c1ccco1)n1c(=S)nc2ccccn21	32.0	0.00246	76.7*	-0.763	1.5
COC(=O)[C@@]1(Cc2ccccc2)[C@H]2c3cc(C(=O)N4CCCC4)n(Cc4nc5ccccc5[nH]4)c3C[C@H]2CN1C(=O)c1ccccc1	x	x	x	x	1.2
Cn1ncc(N=Cc2ccc([N+](=O)[O-])cc2)c1C(=O)N1CCOCC1	x	x	x	x	1.1
OCCOCCNc1ncnc2c1cnn2-c1ccc(Cl)cc1	64.1*	0.0789	6.8	1.21	1.2
COc1ccc(-c2cnc(N)nc2-c2ccc(OC)cc2O)cc1	13.2	0.108	4.1	0.536	1.2
COc1cc(SC)ccc1C(=O)Nc1ccon1	28.0	0.928*	27.2	0.312	1.2
Cc1nc(NC2=NCN(Cc3ccc4c(c3)OCO4)CN2)nc2ccccc12	-10.0	-9.17*	-0.3	0.466	1.2
CCCC(C(=O)NC1CCCC1)N(Cc1cccs1)C(=O)c1snc(C(N)=O)c1N (configuration not stated)	-15.1	-0.815	-12.2	4.07*	1
COc1ccc(-c2nc3c(Br)c(N)c(Br)cc3o2)cc1	73.0*	0.409	5.5	-0.495	1.7
COc1cccc(C2=NC(C)(C)NC(c3ccccc3O)C2)c1 (configuration not stated)	30.3	0.065	12.2	0.178	2.1*
SMILES	SF1 activator	M1 antagonist	RORA act	M1 ag	MT1-MMP txn act
CN1CCN(S(=O)(=O)c2ccc(NC(=O)c3ccc(F)cc3)cc2)CC1	5.7	3.46*	-14.0	0.2	1
Cc1ccccc1OCC(O)Cn1nnc2ccccc21 (configuration not stated)	x	x	x	x	2*
Cc1ccc(OCc2nc(C#N)c(NCCCn3ccnc3)o2)cc1	5.1	-1.46	2.8	-0.0656	1.1
O=C(Nc1ccc2oc(-c3ccccc3)nc2c1)c1cccnc1	71.4*	-1.63	70.6*	0.0266	1.4
COC(=O)[C@@H]1CCCN1C(=O)[C@H]1C[C@@H]1[C@H](NC(=O)OCc1ccccc1)c1ccccc1	x	x	x	x	1.2
C=CCNc1nc(-c2ccc(OC)cc2OC)cs1	102.5*	0.00622	51.5*	-0.34	2*
O=C1N=C(N2CCOCC2)S/C1=C1\C(=O)N(Cc2ccccc2)c2ccc(Br)cc21	15.2	x	12.4	x	1.3
CN=Cc1c(NC)nc2c(C)cccn2c1=O	x	x	x	x	1.1
